Reference: ChEMBL document CHEMBL3872226, “Evaluation of selected 3D virtual screening tools for the prospective identification of peroxisome proliferator-activated receptor (PPAR) γ partial agonists” (Eur J Med Chem, 2016)

Key:
[1] = target: T1, Peroxisome proliferator-activated receptor gamma (Homo sapiens) (UniProt P37231); assay: Transactivation of GAL4-fused human PPARgamma ligand binding domain expressed in African green monkey COS7 cells at 10 uM after 42 hrs by dual luciferase reporter gene assay relative to pioglitazone; assay type: cell-based; settings: COS-7
T1 sequence (whole entry): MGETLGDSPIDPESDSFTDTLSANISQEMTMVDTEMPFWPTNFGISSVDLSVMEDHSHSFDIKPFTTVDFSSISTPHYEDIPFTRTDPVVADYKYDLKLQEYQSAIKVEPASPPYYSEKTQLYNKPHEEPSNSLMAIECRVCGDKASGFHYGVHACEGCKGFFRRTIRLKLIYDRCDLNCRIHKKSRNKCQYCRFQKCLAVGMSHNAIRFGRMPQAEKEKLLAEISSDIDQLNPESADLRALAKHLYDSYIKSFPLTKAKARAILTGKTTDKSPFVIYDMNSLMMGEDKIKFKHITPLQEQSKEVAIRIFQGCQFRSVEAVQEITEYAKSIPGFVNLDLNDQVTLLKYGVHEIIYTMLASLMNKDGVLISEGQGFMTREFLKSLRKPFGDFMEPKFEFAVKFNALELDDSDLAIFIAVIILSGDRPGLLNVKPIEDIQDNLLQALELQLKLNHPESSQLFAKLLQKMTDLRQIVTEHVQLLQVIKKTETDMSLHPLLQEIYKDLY
Method in brief: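 COS-7 cells seeded at 10^4 cells/well in DMEM with 10% FCS, grown 24 h at 37 °C, 5% CO2. Transiently transfected in serum- and antibiotic-free medium with pGal5-TK-Luc (30 ng), pGal4-PPARγ-LBD (3 ng) and pRenilla-CMV (1 ng). Compounds or DMSO vehicle added after 4 h, triplicates; dual-luciferase read after 42 h. Activation relative to pioglitazone.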

[2] = target: T1, Peroxisome proliferator-activated receptor gamma (Homo sapiens); assay: Displacement of Fluoromone from GST-tagged recombinant human PPARgamma ligand binding domain at 10 uM by LanthaScreen TR-FRET assay relative to pioglitazone
Method in brief: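 Recombinant GST-tagged PPARγ LBD incubated with terbium-labelled anti-GST antibody and fluorescein-labelled pan-PPAR agonist Fluoromone (5 nM), triplicates; DMSO negative control, pioglitazone and telmisartan positive controls. TR-FRET read as 520/495 nm emission ratio; compound autofluorescence subtracted as blank. Displacement expressed relative to pioglitazone.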

[3] = target: T2, Peroxisome proliferator-activated receptor gamma (Homo sapiens, UniProt P37231); assay: Displacement of Fluoromone from GST-tagged recombinant human PPARgamma ligand binding domain by LanthaScreen TR-FRET assay
T2 sequence (P37231 whole entry): T1 sequence (whole entry)

[4] = target: T2, Peroxisome proliferator-activated receptor gamma; assay: Transactivation of GAL4-fused human PPARgamma ligand binding domain expressed in African green monkey COS7 cells after 42 hrs by dual luciferase reporter gene assay; assay type: cell-based, COS-7

| SMILES | Activity [1] [%] | inhibition [2] [%] | further results |
| --- | --- | --- | --- |
| O=c1n(Cc2ccc(Cl)cc2Cl)c2ccccc2n1Cc1ccc(Cl)cc1Cl | 9.1 |  |  |
| O=S(=O)(c1ccc(Cl)cc1)c1cnn(S(=O)(=O)c2ccc(Cl)cc2Cl)c1-c1ccc(Cl)cc1 |  | 80 | EC50 [3]: 2100 nM |
| CCCc1nc2c(C)cc(-c3nc4ccccc4n3C)cc2n1Cc1ccc(-c2ccccc2C(=O)O)cc1 [TELMISARTAN] |  | 91 | EC50 [3]: 700 nM |
| Cc1cc(Oc2nc(NCCSC(C)(C)C)nc(Oc3cc(C)c(Cl)c(C)c3)n2)cc(C)c1Cl | 9 |  |  |
| Cc1[nH]c2ccccc2c1SCc1nnc(SCc2ccccc2)n1C | 9.8 |  |  |
| O=C(CN1c2ccccc2Sc2ccccc21)NNC(=S)NCc1ccccc1 | 41.9 | 86 | EC50 [4]: 21700 nM; EC50 [3]: 2800 nM |
| COc1ccc(-c2cn3cccc(OCc4ccc(Cl)c(Cl)c4)c3n2)cc1 |  | 60 | EC50 [3]: 3100 nM |
| COc1ccc(CCNc2ccc(C(F)(F)F)cc2/N=C/c2cc(Cl)cc(Cl)c2O)cc1OC | 9.9 |  |  |
| N#CC(/N=C/c1cc(Cl)cc(Cl)c1O)=C(C#N)/N=C/c1cc(Cl)cc(Cl)c1O |  | 46 |  |
| Cc1noc(C)c1-c1nc(CS(=O)(=O)Cc2ccc(Cl)cc2)no1 | 12.8 |  |  |
| Cc1ccc(Sc2c(C(=O)O)cnc3c2c(C)nn3C)cc1 | 7 |  |  |
| O=S(=O)(Nc1cc(Cc2cc(NS(=O)(=O)c3ccccc3)cc(C(F)(F)F)c2)cc(C(F)(F)F)c1)c1ccccc1 | 23.7 | 99 | EC50 [4]: 3400 nM; EC50 [3]: 600 nM |
| COc1cc2c(cc1OC)C(/C=C1\SC(C(=O)c3cccs3)=NN1c1ccc(C)cc1)=NCC2 |  | 42 |  |
| N#Cc1c(SCc2ccccc2)nc2c(c1/C=C\c1ccccc1)CCC2 | 14.4 |  |  |
| O=S(=O)(Nc1ccc(Oc2ccc(OC(F)(F)F)cc2)cc1)c1cc(Cl)c(Cl)cc1Cl |  | 45 |  |
| Cc1ccc(S(=O)(=O)Nc2ccc(Oc3cccnc3)nc2)cc1 | 6 |  |  |
| CC(C)(CC(=O)O)CC(=O)N1CCCN(c2nccc(C(F)(F)F)n2)CC1 | 9.8 |  |  |
| Cn1ccnc1SCc1nccn1Cc1ccc(Cl)cc1 | 8.1 |  |  |
| COc1nc(-c2ccc(OCc3ccccc3)cc2OCc2ccc(F)cc2)cc(-c2ccc(C)cc2)c1C#N | 9.5 |  |  |
| Cc1nn(C)c(Cl)c1S(=O)(=O)Nc1ccc(Oc2ccc(F)cc2)cc1 | 3 |  |  |

Second part, led by results:

| Activity [1] [%] | inhibition [2] [%] | SMILES | further results |
| --- | --- | --- | --- |
| 2.7 |  | Oc1c(O)c(CN2CCCCC2)c2ccccc2c1CN1CCCCC1 |  |
| 10.1 |  | Cc1ccc(S(=O)(=O)n2nc(C)c(Sc3nccn3C)c2C)cc1 |  |
|  | 48 | O=S(=O)(CS(=O)(=O)Oc1cc(Cl)cc(Cl)c1)Oc1cc(Cl)cc(Cl)c1 |  |
| 7.8 |  | Cc1c(NS(=O)(=O)c2ccc(S(=O)(=O)c3ccccc3)s2)c(=O)n(-c2ccccc2)n1C |  |
| 12 |  | O=C(O)c1cn(C2CCCCC2)c2ccccc2c1=O |  |
| 8.4 |  | Cc1noc(C)c1-c1noc(CSCc2ccc(Cl)cc2)n1 |  |
| 11.1 |  | O=C(CSCc1ccc(Cl)c(Cl)c1)c1ccc(OCc2ccc([N+](=O)[O-])cc2)cc1 |  |
|  | 76 | CSc1nc(Sc2nnc(-c3cc(C(F)(F)F)cc(C(F)(F)F)c3)[nH]2)cc(Sc2nnc(-c3cc(C(F)(F)F)cc(C(F)(F)F)c3)[nH]2)n1 | EC50 [3]: 5400 nM |
| 12.3 |  | O=C(CSc1nnc(SCC(=O)NCCSCc2ccco2)s1)NCCSCc1ccco1 |  |
| 2.8 |  | Cc1nc(CSc2nnc(-c3ccc(C(F)(F)F)cc3)n2Cc2ccco2)cs1 |  |
